Measurements as given in ChEMBL document CHEMBL1681759, “Synthesis and biological evaluation of benzimidazole-5-carbohydrazide derivatives as antimalarial, cytotoxic and antitubercular agents” (Bioorg Med Chem, 2011).
Converted amounts (≈) assume the structure as drawn.

Assays:
Plasmodium berghei [1] = experiment: Antimalarial activity against chloroquine-susceptible Plasmodium berghei ANKA assessed as inhibition of trophozoite extract-mediated mouse hemoglobin hydrolysis at 10 mM after 18 hrs by SDS-PAGE; assay type: functional
Procedure, shortened: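 Trophozoite extract came from P. berghei-infected mouse blood at 30–50% parasitemia: RBCs percoll-purified (80–70%), saponin-lysed, then freeze–thawed three times. Substrate was native haemoglobin from uninfected mouse erythrocytes lysed in water. The mix held GSH and acetate buffer (0.2 M, pH 5.4). Compound was added in DMSO and incubated 37 °C, 18 h. Reactions were stopped with reduced sample buffer.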

Plasmodium berghei [2] = experiment: Antimalarial activity against chloroquine-susceptible Plasmodium berghei ANKA infected in Balb-C mouse; assay type: functional, organism-based
Procedure, shortened: (§1)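 Balb-C mice (18–23 g, n = 6) were infected iv in the caudal vein with 10⁶ P. berghei ANKA-infected RBCs. Dosing started 2 h post-infection: 20 mg/kg ip once daily for 4 days, DMSO stock diluted in Saline-Tween 20 (2%). Chloroquine 25 mg/kg served as positive control; untreated mice were controls. Parasitemia was read on day 4 from Giemsa smears, and survival days were recorded.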

[3] = Inhibition of beta-hematin formation assessed as inhibition of […] polymerization at […] after 48 hrs; assay type: functional
Procedure, shortened: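 Hemin chloride (50 µL, 4 mM in DMSO) was mixed in triplicate with compound in DMSO; water or DMSO served as controls. Reaction was started with acetate buffer (0.2 M, pH 4.4) and run 37 °C for 48 h. The pellet was DMSO-washed twice, dissolved in 0.2 N NaOH, diluted 1:2 in 0.1 N NaOH, and read at 405 nm as % inhibition of FP polymerization.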

Plasmodium berghei [4] = experiment: Antimalarial activity against chloroquine-susceptible Plasmodium berghei ANKA infected in Balb-C mouse assessed as inhibition parasitemia at 20 mg/kg, ip qd for 4 days […]; assay type: functional; conditions: 96 h, route intraperitoneal; procedure, shortened: as §1
Plasmodium berghei [5] = experiment: Antimalarial activity against chloroquine-susceptible Plasmodium berghei ANKA infected in Balb-C mouse assessed as mouse survival days at 20 mg/kg, ip qd for 4 days […] relative to untreated control; assay type: functional; conditions: route intraperitoneal
[6] = tested on: Mycobacterium tuberculosis; experiment: Antimycobacterial activity against Mycobacterium tuberculosis H37Rv after 5 days by tetrazolium microplate assay; assay type: functional; conditions: 120 h
Procedure, shortened: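 Tetrazolium microplate assay run in 7H9GC broth. DMSO stocks (4 mg/mL) were diluted to final 0.4–25 µg/mL. Isoniazid (0.125–32 µg/mL) and rifampin (0.063–16 µg/mL) were positive controls; inoculum-only and DMSO controls were included. Plates were incubated 5 days at 37 °C, then an MTT-Tween 80 mix was added and incubation continued 24 h at 37 °C. Run in triplicate. MIC = lowest concentration preventing the yellow-to-purple colour change.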

[7] = Cytotoxicity against african green monkey Vero cells assessed as growth inhibition after 48 hrs by sulforhodamine B assay; assay type: cell-based; conditions: chlorocebus sabaeus
Procedure, shortened: (§2)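 Cells were exposed to serial compound dilutions in 96-well plates for 48 h at 37 °C alongside solvent controls. Growth was read colorimetrically by sulforhodamine B. GI50 is the concentration giving a 50% reduction in absorbance versus solvent-treated controls, derived by linear regression.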

DU-145 = experiment: Cytotoxicity against human DU145 cells assessed as growth inhibition after 48 hrs by sulforhodamine B assay; assay type: functional; conditions: DU-145, 48 h; procedure, shortened: as §2
M14 = experiment: Cytotoxicity against human M14 cells assessed as growth inhibition after 48 hrs by sulforhodamine B assay; assay type: functional; conditions: M14, 48 h; procedure, shortened: as §2
HT-29 = experiment: Cytotoxicity against human HT-29 cells assessed as growth inhibition after 48 hrs by sulforhodamine B assay; assay type: functional; conditions: HT-29, 48 h; procedure, shortened: as §2
MCF7 = experiment: Cytotoxicity against human MCF7 cells assessed as growth inhibition after 48 hrs by sulforhodamine B assay; assay type: functional; conditions: MCF7, 48 h; procedure, shortened: as §2
[8] = Cytotoxicity against mouse 3T3 cells assessed as growth inhibition after 48 hrs by sulforhodamine B assay; assay type: cell-based; conditions: NIH3T3 cells; procedure, shortened: as §2
K562 = experiment: Cytotoxicity against human K562 cells assessed as growth inhibition after 48 hrs by sulforhodamine B assay; assay type: functional; conditions: K562, 48 h; procedure, shortened: as §2
NCI-H460 = experiment: Cytotoxicity against human H460 cells assessed as growth inhibition after 48 hrs by sulforhodamine B assay; assay type: functional; conditions: NCI-H460, 48 h; procedure, shortened: as §2

Compound	inhibition at 10000 µM (Plasmodium berghei [1]) [%]	IC50 (Plasmodium berghei [2]) [µM]	inhibition [3] [%]	inhibition in vivo at 20 mg/kg (Plasmodium berghei [4]) [%]	Survival (Plasmodium berghei [5]) [days]	MIC [6] [µg/mL]	GI50 at 48 h [7] [µg/mL]	GI50 (DU-145) [µg/mL]	GI50 (M14) [µg/mL]	GI50 (HT-29) [µg/mL]	GI50 (MCF7) [µg/mL]	GI50 at 48 h [8] [µg/mL]	GI50 (K562) [µg/mL]	GI50 (NCI-H460) [µg/mL]
O=C(O)c1ccc2[nH]c(-c3ccc([N+](=O)[O-])s3)nc2c1	0	21.1	57.6	11.5	12.2									
O=C(NNC(=O)c1ccc2[nH]c(-c3ccc([N+](=O)[O-])s3)nc2c1)c1cccc(Oc2ccccc2)c1	0	19.1	76.5	7.28	11									
CO[C@H]1/C=C/O[C@@]2(C)Oc3c(C)c(O)c4c(O)c(c(/C=N/N5CCN(C)CC5)c(O)c4c3C2=O)NC(=O)/C(C)=C\C=C\[C@H](C)[C@H](O)[C@@H](C)[C@@H](O)[C@@H](C)[C@H](OC(C)=O)[C@@H]1C [RIFAMPIN]						0.063 (≈ 0.0766 µM)								
O=CNNC(=O)c1ccc2[nH]c(-c3ccc([N+](=O)[O-])o3)nc2c1	24.2	8.63	94	25.8	8.2	> 25	62.5 (≈ 198 µM)	15.6 (≈ 49.6 µM)	31.2 (≈ 99.1 µM)	62.5 (≈ 198 µM)	62.5 (≈ 198 µM)	62.5 (≈ 198 µM)	31.2 (≈ 99.1 µM)	31.2 (≈ 99.1 µM)
O=C(NNC(=O)c1ccc2[nH]c(-c3ccc([N+](=O)[O-])o3)nc2c1)c1ccccc1	0	10.9	79.2	10.1	13.6	12.5 (≈ 31.9 µM)	31.2 (≈ 79.9 µM)	15.6 (≈ 39.9 µM)	15.6 (≈ 39.9 µM)	31.2 (≈ 79.9 µM)	62.5 (≈ 160 µM)	31.2 (≈ 79.9 µM)	15.6 (≈ 39.9 µM)	62.5 (≈ 160 µM)
NNC(=O)c1ccncc1 [ISONIAZID]						0.125 (≈ 0.911 µM)								
CC(C)CC(=O)N[C@H](C(=O)N[C@H](C(=O)N[C@@H](CC(C)C)[C@@H](O)CC(=O)N[C@@H](C)C(=O)N[C@@H](CC(C)C)[C@@H](O)CC(=O)O)C(C)C)C(C)C [PEPSTATIN]	95.5													
O=C(NNC(=O)c1ccc2[nH]c(-c3ccc([N+](=O)[O-])o3)nc2c1)c1cccc(Cl)c1	39	10.3	73.4	3.38	12.4									
O=C(NNC(=O)c1ccc2[nH]c(-c3ccc([N+](=O)[O-])s3)nc2c1)c1ccccc1	39.2	10.8	86.2	10.1	12									
O=C(O)c1ccc2[nH]c(-c3ccc([N+](=O)[O-])o3)nc2c1	0	8.43	95.4	4.02	17	> 25	> 250	125 (≈ 458 µM)	250 (≈ 915 µM)	250 (≈ 915 µM)	> 250	62.5 (≈ 229 µM)	250 (≈ 915 µM)	125 (≈ 458 µM)
COc1cccc(C(=O)NNC(=O)c2ccc3[nH]c(-c4ccc([N+](=O)[O-])s4)nc3c2)c1	13.4	24.5	61.6	24.8	10.6	> 25	> 250	62.5 (≈ 143 µM)	15.6 (≈ 35.7 µM)	31.2 (≈ 71.4 µM)	15.6 (≈ 35.7 µM)	15.6 (≈ 35.7 µM)	15.6 (≈ 35.7 µM)	62.5 (≈ 143 µM)
O=C(NNC(=O)c1ccc2[nH]c(-c3ccc([N+](=O)[O-])o3)nc2c1)c1cccc(Oc2ccccc2)c1		14.1	84.6	12.9	10.6	> 25	> 7.8	> 7.8	> 7.8	> 7.8	> 7.8	> 7.8	> 7.8	> 7.8
CC(=O)N[C@@H](CC(C)C)C(=O)N[C@@H](CC(C)C)C(=O)N[C@H](C=O)CCCNC(=N)N [LEUPEPTIN]	91.6													
COc1cccc(C(=O)NNC(=O)c2ccc3[nH]c(-c4ccc([N+](=O)[O-])o4)nc3c2)c1	2.82	13.1	72.4	5.98	11.8	25 (≈ 59.3 µM)	31.2 (≈ 74.2 µM)	15.6 (≈ 37.1 µM)	7.81 (≈ 18.5 µM)	31.2 (≈ 74.2 µM)	15.6 (≈ 37.1 µM)	15.6 (≈ 37.1 µM)	15.6 (≈ 37.1 µM)	62.5 (≈ 148 µM)
COc1ccc(C(=O)NNC(=O)c2ccc3[nH]c(-c4ccc([N+](=O)[O-])o4)nc3c2)cc1OC	34.5	8.71	94.8	4.8	12.2	> 25	62.5 (≈ 138 µM)	15.6 (≈ 34.6 µM)	15.6 (≈ 34.6 µM)	15.6 (≈ 34.6 µM)	31.2 (≈ 69.2 µM)	31.2 (≈ 69.2 µM)	15.6 (≈ 34.6 µM)	15.6 (≈ 34.6 µM)
CCN(CC)CCCC(C)Nc1ccnc2cc(Cl)ccc12 (stereo not drawn) [CHLOROQUINE]	24.1		94.2	1.3	>30									
O=C(NNC(=O)c1cc2ccccc2cc1O)c1ccc2[nH]c(-c3ccc([N+](=O)[O-])s3)nc2c1	14.1	11.1	75.8	1.8	18.8	> 25	31.2 (≈ 66 µM)	62.5 (≈ 132 µM)	62.5 (≈ 132 µM)	62.5 (≈ 132 µM)	62.5 (≈ 132 µM)	31.2 (≈ 66 µM)	31.2 (≈ 66 µM)	62.5 (≈ 132 µM)
O=C(NNC(=O)c1cc2ccccc2cc1O)c1ccc2[nH]c(-c3ccc([N+](=O)[O-])o3)nc2c1	12.9		31.7											
O=C(NNC(=O)c1ccc2[nH]c(-c3ccc([N+](=O)[O-])s3)nc2c1)c1cccc(Cl)c1	44.9	16	78.6	27.2	7.4									
O=CNNC(=O)c1ccc2[nH]c(-c3ccc([N+](=O)[O-])s3)nc2c1	36.2	9.88	87.4	18.7	10.04									
COc1ccc(C(=O)NNC(=O)c2ccc3[nH]c(-c4ccc([N+](=O)[O-])s4)nc3c2)cc1OC	38.2	21.4	70.8	16.1	13.8									
O=C(NNC(=O)c1ccc2[nH]c(-c3ccc([N+](=O)[O-])s3)nc2c1)c1ccc(Cl)cc1	12.7		25.5	13.5	10.8									
COc1cc(C(=O)NNC(=O)c2ccc3[nH]c(-c4ccc([N+](=O)[O-])s4)nc3c2)cc(OC)c1OC		9.56	92.4	9.36	10	> 25	31.2 (≈ 62.8 µM)	62.5 (≈ 126 µM)	62.5 (≈ 126 µM)	62.5 (≈ 126 µM)	31.2 (≈ 62.8 µM)	31.2 (≈ 62.8 µM)	31.2 (≈ 62.8 µM)	62.5 (≈ 126 µM)
O=C(NNC(=O)c1ccc2[nH]c(-c3ccc([N+](=O)[O-])o3)nc2c1)c1ccc(Cl)cc1	33.8	23.4	59.6	27.4	9.8									
